Results from the RNAGym collection of RNA variant scans (doi:10.1126/science.aae0568).
Variants at the floor of the assay were thinned out.

B1: tRNA (parent)
chain: GUUCCGUUGGCGUAAUGGUAACGCGUCUCCCUCCUAAGGAGAAGACUGCGGGUUCGAGUCCCGUACGGAACG

Variants of: B1
Assay: yeast fitness relative to wild type (ratio to wild type); higher = fitter; tRNA-Arg(CCU), competitive growth, 37 C, YPD
Method in brief: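 Changes in genotype frequencies gave Darwinian fitness relative to wild type. Frequencies were read by 100-nucleotide paired-end sequencing of gene amplicons before and after pooled Saccharomyces cerevisiae strains, carrying tRNA-Arg(CCU) gene variants at the native locus, were competed in YPD at 37°C for 24 hours in six replicates. A genotype was kept only with ≥ 100 starting reads, and estimates < 0.5 were set to 0.5.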

With GUUCCGUUGGCGUAAUGGUAACGCGUCUCCUUCCUAAGGAGAAGACUGCGGGUUCGAGUCCCGUACGCAACG as the variant, how does the yeast fitness read?
Its yeast fitness is 0.68.

For GUUCCGUUGGCGUAAUGGUAACGCGUCUCCUUCCUAAGGAGAAGACUGCGGGUUCGACGCGCGUACGGAACG, which yeast fitness is on record?
The yeast fitness was ≤ 0.5.

For GUUCCGUUGGCGUAAUGGUAACGCGUCUCCUUCCUAAGGAGAAGACCGCGGGUUCGAGUCCCGUGCGGUACG, which yeast fitness is on record?
The yeast fitness was ≤ 0.5.

For GUUCCGUUGGCGUAAUGGUAACGCGUCUCCUUCCUAAGGAGAAGACUGCGGGUUCAAGUCCCCUACGGAACG, which yeast fitness is on record?
Its yeast fitness is ≤ 0.5.

Which yeast fitness does the source give for GUUCCGUUGGCGUAAUGGUAACGCGUCUCCCACCUACGGAGAAGACUGCGGGUUCGAGUACCGUACGGAACG here?
The yeast fitness was ≤ 0.5.

With GUUCCGUUGGCGUAAUGGUAACGCGUCUCCCACCUAAGGAGGAGACUGCGGGUUUGAGUCCCGUACGGAACG as the variant, how does the yeast fitness read?
The yeast fitness was ≤ 0.5.

Which yeast fitness does the source give for GUUCCGUUGGCGUAAUGGUAACGCGUCUCCUUCCUAAGGAGAAGACGGCGGGUUCCAGUCCCGUACGGAACG here?
The yeast fitness was ≤ 0.5.

With GUUCCGUUGGCGUAAUGGUAACGCGUCUCCUUCCAAAGGAGAAGACUGCGCGUUCGAGUCCCGUACGGAACG as the variant, how does the yeast fitness read?
The yeast fitness was ≤ 0.5.

With GUUCCGUUGGCGUAAUGGUAACGCGUCUCCCAUCUAAGGAGAAGACUGCGGAUUCGAGUCCCGUACGGAACG as the variant, how does the yeast fitness read?
Its yeast fitness is 0.597.

For GUUCCGUUGGCGUAAUGGUAACGCGUCUCCCAUCUAAGGAGAAGACAGCGGGUUCGAGUCCCGUACGGAACG, which yeast fitness is on record?
The yeast fitness was 0.54.

Which yeast fitness does the source give for GUUCCGUUGGCGUAAUGGUAACGCGUCUCCUUCCUAAGGAGAAGACUGCAGGUUCGAGUCCCGUACGGAACG here?
Its yeast fitness is 0.904.

With GUUCCGUUGGCGUAAUGGUAACGCGUCUCCUUCCCAAGGAGAAGACUGCGGGCUCGAGUCCCGUACGGAACG as the variant, how does the yeast fitness read?
The yeast fitness was ≤ 0.5.

With GUUCCGUUGGCGUAAUGGUAACGCGUCUCCUUCCUAAGGAGAAGACUACGGGUUCGAGUCACGUACGGAACG as the variant, how does the yeast fitness read?
Its yeast fitness is 0.532.

With GUUCCGUUGGCGUAAUGGUAACGCGUCUCCUUCCUAAGGAGAAGACUGCGGGGUCGAGUCGCGUACGGAUCG as the variant, how does the yeast fitness read?
The yeast fitness was ≤ 0.5.

Which yeast fitness does the source give for GUUCCGUUGGCGUAAUGGUAACGCGUCUCCUUCCUAAGGAGAAGACUGCGGGUCCGAGCCCCGUACGGAACG here?
Its yeast fitness is 0.562.

Which yeast fitness does the source give for GUUCCGUUGGCGUAAUGGUAACGCGUCUCCCACCUAAGGAGAAGACUGCGGGUUCGAGUCCCGUACGGAUCG here?
The yeast fitness was 0.857.

For GUUCCGUUGGCGUAAUGGUAACGCGUCUCCUUCCUAAGGACAAGACUGCGGGUUCGAGUCUCGUACGGAACG, which yeast fitness is on record?
Its yeast fitness is 0.574.

With GUUCCGUUGGCGUAAUGGUAACGCGUCUCCCACCUAAGGAGAAGUCUGCGGGUUCGAGUCCCGUACGGCACG as the variant, how does the yeast fitness read?
Its yeast fitness is 0.706.

Which yeast fitness does the source give for GUUCCGUUGGCGUAAUGGUAACGCGUCUCCUUCCUAAGGAGAACACUGCGGGUUCGAGUUCCGUACGGAACG here?
The yeast fitness was 0.689.

For GUUCCGUUGGCGUAAUGGUAACGCGUCUCCUUCCUAAGGAGAAGACUGCAGGUUCGAGUCCCGUACAGAACG, which yeast fitness is on record?
Its yeast fitness is 0.63.

Which yeast fitness does the source give for GUUCCGUUGGCGUAAUGGUAACGCGUCUCCCACCUACGGAGAAGACUGCGGGUUCGAGUCCCGUAUGGAACG here?
Its yeast fitness is ≤ 0.5.

Which yeast fitness does the source give for GUUCCGUUGGCGUAAUGGUAACGCGUCUCCCAUCUAAGGAGUAGACUGCGGGUUCGAGUACCGUACGGAACG here?
Its yeast fitness is 0.595.

With GUUCCGUUGGCGUAAUGGUAACGCGUCUCCUUCCUAAGGAGAAGACUACGGGUUCGAGUCCCGUACGGAACG as the variant, how does the yeast fitness read?
The yeast fitness was 0.949.

Which yeast fitness does the source give for GUUCCGUUGGCGUAAUGGUAACGCGUCUCCUUCCUAAGGAGAAGACUCCGGGUUCGAGUCCCGUACGGAACG here?
Its yeast fitness is 1.

Which yeast fitness does the source give for GUUCCGUUGGCGUAAUGGUAACGCGUCUCCCACAUAAGGAGAAGACUGCGGGCUCGAGUCCCGAACGGAACG here?
Its yeast fitness is ≤ 0.5.

Which yeast fitness does the source give for GUUCCGUUGGCGUAAUGGUAACGCGUCUCCUUCCUAAGGAGAAGACUGCGGGAUCGAGUCCCGUACGGAACG here?
The yeast fitness was 0.656.

Which yeast fitness does the source give for GUUCCGUUGGCGUAAUGGUAACGCGUCUCCUUCCUAAGGAGAAGACUGCGGGCUCGAGUCCCGUACGGAACG here?
The yeast fitness was 0.633.

Which yeast fitness does the source give for GUUCCGUUGGCGUAAUGGUAACGCGUCUCCUUCCUAAGGAGAAGACGGCGGGUUCGAGUCCCGUACGGAACG here?
The yeast fitness was 0.526.

With GUUCCGUUGGCGUAAUGGUAACGCGUCUCCUCCAUAAGGAGAAGACUGCGGGUUUGAGUCCCGUACGGAACG as the variant, how does the yeast fitness read?
The yeast fitness was ≤ 0.5.

Which yeast fitness does the source give for GUUCCGUUGGCGUAAUGGUAACGCGUCUCCCACCUCAGGAGAAGACUGCGGGUUCGAGUCCCGUACGGAGCG here?
Its yeast fitness is ≤ 0.5.

Which yeast fitness does the source give for GUUCCGUUGGCGUAAUGGUAACGCGUCUCCUUCCUAAGGAGAAGACUCCGGGUUAGAGUGCCGUACGGGACG here?
The yeast fitness was ≤ 0.5.

With GUUCCGUUGGCGUAAUGGUAACGCGUCUCCUUCCUAAGGAGAAGACUGCGGGUUCAAGUCCCGUACGGAACG as the variant, how does the yeast fitness read?
Its yeast fitness is 1.04.

Which yeast fitness does the source give for GUUCCGUUGGCGUAAUGGUAACGCGUCUCCUUCCUAAGGAGAAGACUGCGGGUUCGAGUCCCGUACCGAACG here?
The yeast fitness was 0.902.

Which yeast fitness does the source give for GUUCCGUUGGCGUAAUGGUAACGCGUCUCCCACCUACGGAGAAGACUGCGCGUUCGUGUCCCGUACGGAACG here?
The yeast fitness was ≤ 0.5.

For GUUCCGUUGGCGUAAUGGUAACGCGUCUCCCAGCUAAGGAGAAGACUGCGGGUUCGAGUCCCGUACGGAACG, which yeast fitness is on record?
Its yeast fitness is 0.706.

For GUUCCGUUGGCGUAAUGGUAACGCGUCUCCCACCUAAGGAGCAGACUGCGGGUUCGAGUCCCCUUUGGAACG, which yeast fitness is on record?
The yeast fitness was ≤ 0.5.

Which yeast fitness does the source give for GUUCCGUUGGCGUAAUGGUAACGCGUCUCCUUCCUAAGGAGAAGACAGCGUGUUCGAGUCCCGUACGGAACG here?
The yeast fitness was ≤ 0.5.

For GUUCCGUUGGCGUAAUGGUAACGCGUCUCCUUCCUAAGGAGAAGACUGCGGCUACGAGUCCCGUAUGGAACG, which yeast fitness is on record?
Its yeast fitness is ≤ 0.5.
